Results as given in ChEMBL document CHEMBL4725448, “Substituted Azabicyclo[2.2.1]heptanes as Selective Orexin-1 Antagonists: Discovery of JNJ-54717793” (ACS Med Chem Lett, 2020).
≈ marks a conversion by molar mass, not a printed value.

Key:
[1] = Ex vivo receptor occupancy at OX1R in Sprague-Dawley rat brain tenia tecta using [3H]SB-674042 labelling at 30 mg/kg, po measured after 0.5 hrs by autoradiography; type: functional
Method in brief: (§1)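 Ex vivo OX1R binding autoradiography in rat tenia tecta after a 30 mg/kg po dose; percent occupancy read at 0.5 and 2 h.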

[2] = Ex vivo receptor occupancy at OX1R in Sprague-Dawley rat brain tenia tecta using [3H]SB-674042 labelling at 30 mg/kg, po measured after 2 hrs by autoradiography; type: functional; method in brief: as §1
[3] = Drug concentration in Sprague-Dawley rat plasma at 30 mg/kg, po after 0.5 hrs by LC-MS/MS analysis; type: ADME, organism-based
Method in brief: (§2)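 Brain and plasma levels (ng/mL) sampled 0.5 h after oral dosing at 10 or 30 mg/kg, alongside the ex vivo tenia tecta occupancy study.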

Orexin receptor type 2 = molecular target: T1, Orexin receptor type 2 (Homo sapiens, UniProt O43614); test: Binding affinity to human OX2R
T1 sequence (O43614 whole entry): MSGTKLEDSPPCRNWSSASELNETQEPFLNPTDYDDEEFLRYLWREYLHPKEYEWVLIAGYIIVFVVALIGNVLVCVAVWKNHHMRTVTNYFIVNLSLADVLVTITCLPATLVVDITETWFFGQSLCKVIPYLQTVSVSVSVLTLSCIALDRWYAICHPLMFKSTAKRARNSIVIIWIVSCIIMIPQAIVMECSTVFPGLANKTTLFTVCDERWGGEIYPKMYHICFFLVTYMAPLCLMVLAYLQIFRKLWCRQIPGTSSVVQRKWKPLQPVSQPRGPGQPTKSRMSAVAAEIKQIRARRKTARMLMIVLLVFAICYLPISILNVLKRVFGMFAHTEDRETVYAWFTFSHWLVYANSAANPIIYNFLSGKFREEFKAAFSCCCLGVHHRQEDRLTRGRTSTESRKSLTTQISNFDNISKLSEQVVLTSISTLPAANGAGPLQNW

[4] = Drug concentration in Sprague-Dawley rat brain at 30 mg/kg, po after 0.5 hrs by LC-MS/MS analysis; type: ADME, organism-based; details: read-out: Ct; method in brief: as §2
[5] = molecular target: T2, Orexin/Hypocretin receptor type 1 (Homo sapiens, UniProt O43613); test: Binding affinity to human […]
T2 sequence (O43613 whole entry): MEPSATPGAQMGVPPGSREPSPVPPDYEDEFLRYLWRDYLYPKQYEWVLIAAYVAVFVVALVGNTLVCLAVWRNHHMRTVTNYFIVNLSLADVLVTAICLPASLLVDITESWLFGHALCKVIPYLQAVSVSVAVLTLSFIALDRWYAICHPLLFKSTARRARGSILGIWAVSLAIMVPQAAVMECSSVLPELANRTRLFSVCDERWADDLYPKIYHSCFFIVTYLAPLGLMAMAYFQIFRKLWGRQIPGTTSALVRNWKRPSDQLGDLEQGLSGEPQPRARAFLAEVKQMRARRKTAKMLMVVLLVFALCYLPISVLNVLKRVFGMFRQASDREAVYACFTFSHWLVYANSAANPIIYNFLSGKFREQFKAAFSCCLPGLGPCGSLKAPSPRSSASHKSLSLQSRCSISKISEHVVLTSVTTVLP

[6] = Stability in human liver microsomes assessed as extraction ratio; type: ADME, Microsome; details: read-out: ERH
Method in brief: (§3)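 Metabolic stability in human or rat liver microsomes, expressed as extraction ratios.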

[7] = Stability in rat liver microsomes assessed as extraction ratio; type: ADME, Microsome; details: read-out: ERH; method in brief: as §3
[8] = Ex vivo receptor occupancy at OX1R in Sprague-Dawley rat brain tenia tecta using [3H]SB-674042 labelling at 10 mg/kg, po measured after 2 hrs by autoradiography; type: functional
Method in brief: (§4)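 Rats received a single oral dose, and OX1R occupancy was measured by ex vivo binding autoradiography in brain tenia tecta sections at 0.5, 2 and 6 h after dosing. Occupancy is expressed as percent. Brain and plasma drug levels (ng/mL) were also sampled at the 0.5 h time point.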

[9] = Ex vivo receptor occupancy at OX1R in Sprague-Dawley rat brain tenia tecta using [3H]SB-674042 labelling at 10 mg/kg, po measured after 0.5 hrs by autoradiography; type: functional; method in brief: as §4
[10] = Drug concentration in Sprague-Dawley rat plasma at 10 mg/kg, po after 0.5 hrs by LC-MS/MS analysis; type: ADME, organism-based; method in brief: as §2
[11] = Ex vivo receptor occupancy at OX1R in Sprague-Dawley rat brain tenia tecta using [3H]SB-674042 labelling at 10 mg/kg, po measured after 6 hrs by autoradiography; type: functional; method in brief: as §4
[12] = Drug concentration in Sprague-Dawley rat brain at 10 mg/kg, po after 0.5 hrs by LC-MS/MS analysis; type: ADME, organism-based; details: read-out: Ct; method in brief: as §2
PXR (NR1I2) = molecular target: T3, PXR (NR1I2) (Homo sapiens, UniProt O75469); test: Induction of human PXR at 10 uM relative to control; type: ADME; details: read-out: Activity
T3 sequence (O75469 whole entry): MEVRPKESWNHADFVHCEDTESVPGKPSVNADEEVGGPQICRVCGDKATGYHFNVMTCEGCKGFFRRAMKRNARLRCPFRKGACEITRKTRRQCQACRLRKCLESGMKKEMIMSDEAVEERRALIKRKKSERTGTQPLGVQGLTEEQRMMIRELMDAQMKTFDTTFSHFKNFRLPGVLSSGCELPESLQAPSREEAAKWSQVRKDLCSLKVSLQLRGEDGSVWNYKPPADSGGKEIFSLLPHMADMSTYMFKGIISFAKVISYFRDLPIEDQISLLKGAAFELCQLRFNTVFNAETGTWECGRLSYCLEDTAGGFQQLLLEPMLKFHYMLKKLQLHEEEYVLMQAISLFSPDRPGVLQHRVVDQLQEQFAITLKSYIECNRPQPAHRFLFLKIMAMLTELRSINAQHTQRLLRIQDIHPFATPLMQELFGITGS
Method in brief: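 Human PXR activation as an indirect measure of CYP3A4 induction, at 10 μM, expressed as % of rifampicin control activation.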

[13] = Permeability across basolateral to apical side in MDCK cells; type: ADME, cell-based, Canis lupus familiaris; details: dog
[14] = Ex vivo receptor occupancy at OX1R in po dosed rat tenia tecta after 60 mins; type: functional, organism-based; details: 1 h
[15] = Permeability across apical to basolateral side in MDCK cells; type: ADME, cell-based, Canis lupus familiaris; details: dog
[16] = Protein binding in rat plasma assessed as free fraction; type: ADME, cell-free
[17] = Protein binding in rat brain assessed as free fraction; type: ADME, tissue-based
[18] = Protein binding in human plasma assessed as free fraction; type: ADME, cell-free
Homo sapiens = species: Homo sapiens; test: Selectivity index, ratio of Ki for human OX2R to Ki for human OX1R

SMILES | Ki (Orexin receptor type 2) [nM] | Ki [5] [nM] | hepatic extraction ratio [6] | hepatic extraction ratio [7] | also measured
Cc1ccc(-n2nccn2)c(C(=O)N2C3CCC2C(COc2ccc(F)cn2)C3)c1 (racemic) | 72 | – | – | – | Activity [1]: 49%; Activity [2]: 43%; concentration at 0.5 h [3]: 55 ng/mL; concentration at 0.5 h [4]: 16 ng/mL
O=C(c1ccccc1-n1nccn1)N1[C@@H]2CC[C@H]1[C@H](Nc1cnc(C(F)(F)F)cn1)C2 | 770 | 30 | < 0.3 | 0.31 | –
Cc1ccc(-c2ncccn2)c(C(=O)N2C3CCC2C(COc2ccc(F)cn2)C3)c1 (racemic) | 40 | 8.7 | 0.91 | 0.89 | –
O=C(c1cc(F)ccc1-c1ncccn1)N1C2CCC1C(COc1ccc(F)cn1)C2 (racemic) | 160 | 41 | 0.81 | 0.76 | –
O=C(c1cccn2ccnc12)N1CCC(F)(F)[C@@H](Oc2ccc3ccccc3n2)C1 | 1010 | 1.8 | – | – | –
COc1ccc(C[C@H]2c3cc(OC)c(OC)cc3CCN2[C@@H](C(=O)NC(C)C)c2ccccc2)cc1OC | – | 6 | – | – | –
Cc1ccc(-n2nccn2)c(C(=O)N2C3CCC2C(Nc2ccc(C(F)(F)F)cn2)C3)n1 (racemic) | – | 75 | 0.93 | > 0.92 | –
O=C(c1c(F)cccc1-c1ncccn1)N1[C@@H]2CC[C@H]1[C@H](Nc1cnc(C(F)(F)F)cn1)C2 | 560 | – | – | – | Activity [8]: 43%; Activity [9]: 51%; concentration at 0.5 h [10]: 1600 ng/mL; Activity [11]: 29%; concentration at 0.5 h [12]: 654 ng/mL
O=C(c1cccc(F)c1-c1ncccn1)N1[C@@H]2CC[C@H]1[C@H](Nc1ncc(C(F)(F)F)cc1F)C2 | 1100 | 15 | 0.49 | 0.8 | activity at 10 µM (PXR (NR1I2)): 39%; Papp B→A [13]: 71.3 ×10⁻⁶ cm/s; EC50 [14]: 0.25 µg/mL (≈ 0.526 µM); ED50 ([14]; po, time 60 min): 4.8 mg/kg; Papp A→B [15]: 7.7 ×10⁻⁶ cm/s; Activity [8]: 70%; Activity [9]: 81%; concentration at 0.5 h [10]: 837 ng/mL; fraction unbound [16]: 0.064; fraction unbound [17]: 0.027; Activity [11]: 46%; fraction unbound [18]: 0.056; concentration at 0.5 h [12]: 539 ng/mL
O=C(c1cccc(F)c1-c1ncccn1)N1C2CCC1C(Oc1ccc(C(F)(F)F)cn1)C2 (racemic) | > 10000 | 130 | – | – | –
O=C(c1ccccc1-n1nccn1)N1C2CCC1C(Nc1ncc(C(F)(F)F)cn1)C2 (racemic) | – | 180 | – | – | –
Cc1ccc(-n2nccn2)c(C(=O)N2[C@@H]3CC[C@H]2[C@H](COc2ccccn2)C3)n1 | – | – | – | – | Activity [1]: 50%; Activity [2]: 20%; concentration at 0.5 h [3]: 118 ng/mL; concentration at 0.5 h [4]: 8 ng/mL
O=C(c1ccccc1-n1nccn1)N1C2CCC1C(Nc1cnc(C(F)(F)F)cn1)C2 (racemic) | 1250 | 62 | 0.36 | 0.55 | –
Cc1ccc(-n2nccn2)c(C(=O)N2C3CCC2C(COc2ccc(C(F)(F)F)cn2)C3)n1 (racemic) | 420 | 500 | – | – | –
O=C(c1nccc2[nH]cnc12)N1CCC(F)(F)[C@@H](Oc2ccc3ccccc3n2)C1 | – | 5.2 | – | – | –
O=C(c1cc(F)ccc1-c1ncccn1)N1[C@@H]2CC[C@H]1[C@H](Nc1cnc(C(F)(F)F)cn1)C2 | 730 | 65 | – | – | –
O=C(c1ccc(F)cc1-c1ncccn1)N1[C@@H]2CC[C@H]1[C@H](Nc1cnc(C(F)(F)F)cn1)C2 | 1700 | 61 | 0.81 | 0.76 | Activity [1]: 75%; Activity [2]: 17%; concentration at 0.5 h [3]: 257 ng/mL; concentration at 0.5 h [4]: 37 ng/mL
O=C(c1ccccc1-c1cccs1)N1C2CCC1C(COc1ccc(F)cn1)C2 (racemic) | 13 | – | > 0.95 | > 0.92 | –
Cc1ccc(-c2ncccn2)c(C(=O)N2[C@@H]3CC[C@H]2[C@H](COc2ccccn2)C3)n1 | 230 | 19 | 0.61 | 0.82 | –
O=C(c1cccc(F)c1-c1ncccn1)N1[C@@H]2CC[C@H]1[C@H](Nc1ncc(C(F)(F)F)cc1Cl)C2 | 540 | 14 | 0.61 | 0.83 | –
O=C(c1ccccc1-c1ncccn1)N1[C@@H]2CC[C@H]1[C@H](Nc1cnc(C(F)(F)F)cn1)C2 | 520 | 19 | < 0.3 | 0.38 | activity at 10 µM (PXR (NR1I2)): 18%; Papp B→A [13]: 68 ×10⁻⁶ cm/s; Papp A→B [15]: 1.1 ×10⁻⁶ cm/s; Activity [8]: 83%; Activity [9]: 77%; concentration at 0.5 h [10]: 1480 ng/mL; fraction unbound [16]: 0.214; fraction unbound [17]: 0.067; Activity [11]: 48%; fraction unbound [18]: 0.15; concentration at 0.5 h [12]: 296 ng/mL
O=C(c1cccc(F)c1-c1ncccn1)N1[C@@H]2CC[C@H]1[C@H](Nc1ccc(C(F)(F)F)cn1)C2 | – | – | 0.75 | 0.82 | Activity [8]: 69%; Activity [9]: 70%; concentration at 0.5 h [10]: 586 ng/mL; Activity [11]: 21%; concentration at 0.5 h [12]: 72 ng/mL
O=C(c1cccc(F)c1-c1ncccn1)N1C2CCC1C(Oc1cnc(C(F)(F)F)cn1)C2 (racemic) | 5500 | 100 | – | – | –
Cc1ccc(-n2nccn2)c(C(=O)N2[C@@H]3CC[C@H]2[C@H](COc2ccc(F)cn2)C3)n1 | – | – | – | – | Activity [1]: 50%; Activity [2]: 30%; concentration at 0.5 h [3]: 930 ng/mL; concentration at 0.5 h [4]: 313 ng/mL
O=C(c1ccccc1-n1nccn1)N1C2CCC1C(Nc1ccc(Cl)cn1)C2 (racemic) | 2130 | 96 | 0.88 | > 0.92 | Ratio Ki (Homo sapiens): 20
O=C(c1ccccc1-n1nccn1)N1C2CCC1C(Nc1ccc(C(F)(F)F)cn1)C2 (racemic) | 1400 | 52 | 0.69 | 0.87 | –
O=C(c1cc(F)ccc1-n1nccn1)N1C2CCC1C(COc1ccc(F)cn1)C2 (racemic) | 200 | 59 | 0.81 | 0.8 | –
O=C(c1ccccc1-n1nccn1)N1C2CCC1C(Oc1ccc(C(F)(F)F)cn1)C2 (racemic) | 2700 | 130 | – | – | –
